Measurements pooled from the literature.
Each line is one published result; the experiments were not run side by side.
JAK1: Tyrosine-protein kinase JAK1 (JAK1, Homo sapiens, UniProt P23458)
JAK1 JH1: Tyrosine-protein kinase JAK1, JH1 (JAK1, Homo sapiens, UniProt P23458)
JAK1 JH2: Tyrosine-protein kinase JAK1, JH2 (JAK1, Homo sapiens, UniProt P23458)

COc1cc2ncnc(Nc3ccc(Oc4ccccc4)cc3C)c2cc1OC — inhibition (JAK1; enzyme activity, inhibitor; 1 µM): -5%
COc1cc(Cl)c(C(=O)N[C@@H](CN[C@H]2CC[C@@H](N)CC2)Cc2ccc(C#N)cc2)cc1-c1ccc(CN[C@H](C)c2ccc(C)cc2)o1 — remaining activity (JAK1 JH1; enzyme activity, inhibitor; 1 µM): 101%
CN(C)C1CCN(CC#Cc2nn(C3CCCC3)c3nc(NCc4ccccc4)ncc23)C1 (stereo not shown) — inhibition (JAK1; enzyme activity, inhibitor, FRET; 0.1 µM): 2%
O=C1Nc2ccc(Cl)cc2C1=Cc1cc(Cl)c(O)c(Cl)c1 — remaining signal (JAK1; cell-free assay; 0.5 µM): 103%
O=c1nc(-c2ccccn2)sc2ccccc12 — remaining binding (JAK1 JH2; binding, competition with immobilised ligand; 1 µM): 86%
C[C@@H]1CCN(c2nccc(-c3cnn4ncccc34)n2)C1 — remaining signal (JAK1 JH1; cell-free assay; 1 µM): 82%
CC(C)(O)[C@H]1CC[C@H](Nc2ccc3ncc(-c4cccc(C(F)(F)F)c4)n3n2)CC1 — remaining activity (JAK1; enzyme activity, inhibitor; 1 µM): 82.4%
CC(=O)N1CCC(c2ccc(C(=O)NC(=N)N)cc2C(F)(F)F)CC1 — remaining binding (JAK1 JH2; cell-free assay, competition with immobilised ligand; 1 µM): 100%
N#CCCc1ccc2c(c1)-c1[nH]c3ccc([N+](=O)[O-])cc3c1CC(=O)N2 — remaining signal (JAK1; cell-free assay; 0.5 µM): 91.9%
Nc1ncnc2occ(-c3ccc(NC(=O)Nc4cc(C(F)(F)F)ccc4F)cc3)c12 — remaining signal (JAK1 JH2; cell-free assay, inhibitor; 20 µM): 67%
C=CC(=O)Nc1cc(Nc2nccc(Nc3cc(Cl)c(F)cc3C(C)(C)O)n2)c(OC)cc1N1CC[C@@H](N(C)C)C1 — inhibition (JAK1; enzyme activity, inhibitor; 1 µM): 6%
Cc1cnn2ncc(-c3ccnc(N(C)C)n3)c2c1 — remaining binding (JAK1; binding; 1 µM): 51%
c1nc2c(Nc3ccc4c(c3)OCCO4)nc(Nc3ccc4c(c3)OCCO4)nc2[nH]1 — activity vs control (JAK1 JH1; enzyme activity, inhibitor; 10 µM): 52%
Cc1ccc(C(=O)Nc2ccc(CN3CCN(C)CC3)c(C(F)(F)F)c2)cc1C#Cc1cnc2cccnn12 — remaining activity (JAK1; enzyme activity, inhibitor; 23.5 nM): 86%
COc1cc2c(Nc3ccc(Br)cc3F)ncnc2cc1OCC1CCN(C)CC1 — remaining signal (JAK1; cell-free assay; 0.5 µM): 99.1%
N[C@H]1CCN(c2nccc(-c3cnn4ncccc34)n2)C1 — remaining signal (JAK1 JH1; cell-free assay; 1 µM): 100%
O=C(Nc1cnn(-c2csc(C(=O)NC3COC3)c2)c1)Nc1c(F)cccc1Cl — remaining activity (JAK1; enzyme activity, inhibitor; 5 µM): 107%
Cc1ccc(NC(=O)c2ccc(C)c(C(F)(F)F)c2)cc1C#Cc1nn(C2CCC(O)CC2)c2ncnc(N)c12 (stereo not shown) — remaining signal (JAK1 JH1; cell-free assay; 10 µM): 3%
CN([C@@H]1CCc2c(CC(=O)O)c3cc(S(C)(=O)=O)ccc3n2C1)S(=O)(=O)c1ccc(F)cc1 — remaining binding (JAK1 JH2; cell-free assay, competition with immobilised ligand; 1 µM): 94%
CS(=O)(=O)Nc1cccc(-c2csc(NC(=O)CSc3nc4nccnc4c(=O)n3CCc3ccccc3)n2)c1 — inhibition (JAK1; enzyme activity, inhibitor; 10 µM): 9%
CN(CCCC(F)(F)F)c1nccc(-c2cnn3ncccc23)n1 — remaining binding (JAK1 JH1; cell-free assay, competition with immobilised ligand; 1 µM): 100%
Cc1c[nH]c2nccc(Oc3c(F)cc(Nc4cc(Cl)nc(N)n4)cc3F)c12 — remaining binding (JAK1 JH1; cell-free assay, competition with immobilised ligand; 0.1 µM): 80%
O=C1NC(=O)c2cc(Nc3ccc(F)cc3)c(Nc3ccc(F)cc3)cc21 — remaining signal (JAK1; cell-free assay; 0.5 µM): 91.5%
C[C@H](c1cccc(C#N)c1)n1cc(Cl)cc(C(N)=O)c1=N — remaining binding (JAK1 JH1; cell-free assay, competition with immobilised ligand; 1 µM): 57%
O=C(Nc1cnn(-c2csc(C(=O)NC3COC3)c2)c1)Nc1ccccc1Cl — remaining activity (JAK1; enzyme activity, inhibitor; 5 µM): 98.7%
CS(=O)(=O)N1CCCC(NC(=O)[C@H](CCC2CCCCC2)NC(=O)c2ccc(CNC(=O)c3cnc4ccccn34)cc2)C1 (stereo partly shown) — remaining binding (JAK1 JH1; cell-free assay, competition with immobilised ligand; 0.1 µM): 64%
CC(C)(C)c1nc2c(s1)c1nc(N)ncc1c1ccc(NS(=O)(=O)c3c(F)cccc3F)c(F)c12 — remaining activity (JAK1; enzyme activity, inhibitor, radiometric; 1 µM): 90%
CS(=O)(=O)NCC[C@H](NC(=O)c1cncc2c1cnn2-c1ccc(F)cc1)c1ccnc(S(C)(=O)=O)c1 — remaining binding (JAK1 JH2; cell-free assay, competition with immobilised ligand; 1 µM): 100%
CCCS(=O)(=O)Nc1ccc(F)c(C(=O)c2c[nH]c3ncc(-c4ccc(Cl)cc4)cc23)c1F — inhibition (JAK1; enzyme activity, inhibitor; 1 µM): < 20%
COc1cc2nccc(Oc3ccc(NC(=O)c4c5n(n(-c6ccc(F)cc6)c4=O)CCCC5)cc3)c2cc1OC — inhibition (JAK1; enzyme activity, inhibitor; 0.1 µM): -5%
CN1CCN(c2cnc3c(C4CCN(C(=O)c5ccc(OC(F)(F)F)cc5N)CC4)ncnc3c2)CC1 — remaining binding (JAK1 JH1; cell-free assay, competition with immobilised ligand; 1 µM): 100%
